Test results as given in ChEMBL document CHEMBL4373711, “Development of 3,5-Dinitrophenyl-Containing 1,2,4-Triazoles and Their Trifluoromethyl Analogues as Highly Efficient Antitubercular Agents Inhibiting Decaprenylphosphoryl-β-d-ribofuranose 2'-Oxidase” (J Med Chem, 2019).
Values after ≈ are worked out from the molar mass of the structure shown.

Assays:
[1] = test system: Mycobacterium tuberculosis; test: Antimycobacterial activity against multi-drug resistant Mycobacterium tuberculosis Praha 1 after 14 days; type: functional; conditions: for MIC99: Praha 1, 336 h
Procedure, shortened: (§1)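 M. tuberculosis strains (H37Rv and clinical MDR/XDR isolates) tested by microdilution in Šula's semisynthetic medium. Compounds were dissolved in DMSO and tested at 32 to 0.03 µM in twofold steps. Inoculum was a 1.0 McFarland suspension diluted 10-3. Plates were incubated at 37 °C and read at 14 and 21 days.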

[2] = test system: Mycobacterium tuberculosis; test: Antimycobacterial activity against multi-drug resistant Mycobacterium tuberculosis Praha 1 after 21 days; type: functional; conditions: Praha 1, 504 h; procedure, shortened: as §1
[3] = test system: Mycobacterium tuberculosis; test: Antimycobacterial activity against multi-drug resistant Mycobacterium tuberculosis Praha 4 after 14 days; conditions: Praha 4, 336 h
[4] = test system: Mycobacterium tuberculosis; test: Antimycobacterial activity against multi-drug resistant Mycobacterium tuberculosis Praha 4 after 21 days; type: functional; conditions: Praha 4, 504 h; procedure, shortened: as §1
[5] = test system: Mycobacterium tuberculosis; test: Antimycobacterial activity against multi-drug resistant Mycobacterium tuberculosis 9449/2007 after 21 days; type: functional; conditions: for MIC99: 9449/2007, 504 h; procedure, shortened: as §1
[6] = test system: Mycobacterium tuberculosis; test: Antimycobacterial activity against multi-drug resistant Mycobacterium tuberculosis 9449/2007 after 14 days; type: functional; conditions: 9449/2007, 336 h; procedure, shortened: as §1
[7] = test system: Mycobacterium tuberculosis; test: Antimycobacterial activity against multi-drug resistant Mycobacterium tuberculosis 234/2005 after 21 days; type: functional; conditions: 234/2005, 504 h; procedure, shortened: as §1
[8] = test system: Mycobacterium tuberculosis; test: Antimycobacterial activity against multi-drug resistant Mycobacterium tuberculosis 7357/1998 after 21 days; type: functional; conditions: for MIC99: 7357/1998, 504 h; procedure, shortened: as §1
[9] = test system: Mycobacterium tuberculosis; test: Antimycobacterial activity against multi-drug resistant Mycobacterium tuberculosis 7357/1998 after 14 days; type: functional; conditions: 7357/1998, 336 h; procedure, shortened: as §1
[10] = test system: Mycobacterium tuberculosis; test: Antimycobacterial activity against multi-drug resistant Mycobacterium tuberculosis 8666/2010 after 14 days; type: functional; conditions: for MIC99: 8666/2010, 336 h; procedure, shortened: as §1
[11] = test system: Mycobacterium tuberculosis; test: Antimycobacterial activity against multi-drug resistant Mycobacterium tuberculosis 8666/2010 after 21 days; type: functional; conditions: 8666/2010, 504 h; procedure, shortened: as §1
[12] = test system: Mycobacterium tuberculosis; test: microbe, parasite or virus in culture; conditions: 234/2005, 336 h

Compound	MIC99 [1] [µM]	MIC99 [2] [µM]	MIC99 [3] [µM]	MIC99 [4] [µM]	MIC99 [5] [µM]	MIC99 [6] [µM]	MIC99 [7] [µM]	MIC99 [8] [µM]	MIC99 [9] [µM]	MIC99 [10] [µM]	MIC99 [11] [µM]	MIC99 [12] [µM]	MIC>99 [1] [µM]	MIC>99 [5] [µM]	MIC>99 [8] [µM]	MIC>99 [10] [µM]
O=[N+]([O-])c1cc(-c2nnc(SCc3ccc(Br)cc3)n2Cc2ccccc2)cc([N+](=O)[O-])c1	0.125 (≈ 0.0658 µg/mL)	0.25 (≈ 0.132 µg/mL)	0.125 (≈ 0.0658 µg/mL)	0.25 (≈ 0.132 µg/mL)	0.125 (≈ 0.0658 µg/mL)	0.25 (≈ 0.132 µg/mL)	0.25 (≈ 0.132 µg/mL)	0.125 (≈ 0.0658 µg/mL)	0.25 (≈ 0.132 µg/mL)	0.25 (≈ 0.132 µg/mL)	0.25 (≈ 0.132 µg/mL)	0.125 (≈ 0.0658 µg/mL)				
CCCCCCn1c(SCc2cc([N+](=O)[O-])cc([N+](=O)[O-])c2)nnc1-c1ccccc1	1 (≈ 0.442 µg/mL)	2 (≈ 0.883 µg/mL)	2 (≈ 0.883 µg/mL)	4 (≈ 1.77 µg/mL)	1 (≈ 0.442 µg/mL)	2 (≈ 0.883 µg/mL)	2 (≈ 0.883 µg/mL)	1 (≈ 0.442 µg/mL)	2 (≈ 0.883 µg/mL)	1 (≈ 0.442 µg/mL)	2 (≈ 0.883 µg/mL)	2 (≈ 0.883 µg/mL)				
Cn1c(SCc2ccccc2)nnc1-c1cc([N+](=O)[O-])cc([N+](=O)[O-])c1	0.03 (≈ 0.0111 µg/mL)	0.03 (≈ 0.0111 µg/mL)	0.03 (≈ 0.0111 µg/mL)	0.03 (≈ 0.0111 µg/mL)	0.03 (≈ 0.0111 µg/mL)	0.03 (≈ 0.0111 µg/mL)	0.03 (≈ 0.0111 µg/mL)	0.03 (≈ 0.0111 µg/mL)	0.03 (≈ 0.0111 µg/mL)	0.03 (≈ 0.0111 µg/mL)	0.03 (≈ 0.0111 µg/mL)	0.03 (≈ 0.0111 µg/mL)				
O=[N+]([O-])c1cc(-c2nnc(SCc3ccc(Cl)c(Cl)c3)n2Cc2ccccc2)cc(C(F)(F)F)c1	2 (≈ 1.08 µg/mL)	2 (≈ 1.08 µg/mL)	2 (≈ 1.08 µg/mL)	2 (≈ 1.08 µg/mL)	2 (≈ 1.08 µg/mL)	2 (≈ 1.08 µg/mL)	2 (≈ 1.08 µg/mL)	2 (≈ 1.08 µg/mL)	2 (≈ 1.08 µg/mL)	2 (≈ 1.08 µg/mL)	2 (≈ 1.08 µg/mL)	2 (≈ 1.08 µg/mL)				
GENTAMICIN													1	1	1	2
CO[C@H]1/C=C/O[C@@]2(C)Oc3c(C)c(O)c4c(O)c(c(/C=N/N5CCN(C)CC5)c(O)c4c3C2=O)NC(=O)/C(C)=C\C=C\[C@H](C)[C@H](O)[C@@H](C)[C@@H](O)[C@@H](C)[C@H](OC(C)=O)[C@@H]1C [RIFAMPIN]	> 8		> 8		> 8			> 8		> 8		> 8				
COc1ccc(CSc2nnc(-c3cc([N+](=O)[O-])cc([N+](=O)[O-])c3)n2Cc2ccccc2)cc1	0.03 (≈ 0.0143 µg/mL)	0.03 (≈ 0.0143 µg/mL)	0.03 (≈ 0.0143 µg/mL)	0.03 (≈ 0.0143 µg/mL)	0.03 (≈ 0.0143 µg/mL)	0.03 (≈ 0.0143 µg/mL)	0.03 (≈ 0.0143 µg/mL)	0.03 (≈ 0.0143 µg/mL)	0.03 (≈ 0.0143 µg/mL)	0.03 (≈ 0.0143 µg/mL)	0.03 (≈ 0.0143 µg/mL)	0.03 (≈ 0.0143 µg/mL)				
COc1ccc(CSc2nnc(-c3cc([N+](=O)[O-])cc(C(F)(F)F)c3)n2Cc2ccccc2)cc1	0.5 (≈ 0.25 µg/mL)	0.5 (≈ 0.25 µg/mL)	0.5 (≈ 0.25 µg/mL)	0.5 (≈ 0.25 µg/mL)	0.5 (≈ 0.25 µg/mL)	0.5 (≈ 0.25 µg/mL)	2 (≈ 1 µg/mL)	0.5 (≈ 0.25 µg/mL)	0.5 (≈ 0.25 µg/mL)	0.5 (≈ 0.25 µg/mL)	0.5 (≈ 0.25 µg/mL)	1 (≈ 0.501 µg/mL)				
Cn1c(SCc2ccc(Cl)cc2)nnc1-c1cc([N+](=O)[O-])cc([N+](=O)[O-])c1	0.125 (≈ 0.0507 µg/mL)	0.125 (≈ 0.0507 µg/mL)	0.06 (≈ 0.0243 µg/mL)	0.125 (≈ 0.0507 µg/mL)	0.125 (≈ 0.0507 µg/mL)	0.125 (≈ 0.0507 µg/mL)	0.125 (≈ 0.0507 µg/mL)	0.125 (≈ 0.0507 µg/mL)	0.125 (≈ 0.0507 µg/mL)	0.125 (≈ 0.0507 µg/mL)	0.125 (≈ 0.0507 µg/mL)	0.125 (≈ 0.0507 µg/mL)				
O=[N+]([O-])c1cc(-c2nnc(SCc3ccccc3)n2Cc2ccccc2)cc([N+](=O)[O-])c1	0.03 (≈ 0.0134 µg/mL)	0.03 (≈ 0.0134 µg/mL)	0.03 (≈ 0.0134 µg/mL)	0.03 (≈ 0.0134 µg/mL)	0.03 (≈ 0.0134 µg/mL)	0.03 (≈ 0.0134 µg/mL)	0.03 (≈ 0.0134 µg/mL)	0.03 (≈ 0.0134 µg/mL)	0.03 (≈ 0.0134 µg/mL)	0.03 (≈ 0.0134 µg/mL)	0.03 (≈ 0.0134 µg/mL)	0.03 (≈ 0.0134 µg/mL)				
O=[N+]([O-])c1cc(-c2nnc(SCc3ccc(Cl)cc3)n2Cc2ccccc2)cc([N+](=O)[O-])c1	0.125 (≈ 0.0602 µg/mL)	0.25 (≈ 0.12 µg/mL)	0.125 (≈ 0.0602 µg/mL)	0.25 (≈ 0.12 µg/mL)	0.125 (≈ 0.0602 µg/mL)	0.25 (≈ 0.12 µg/mL)	0.25 (≈ 0.12 µg/mL)	0.125 (≈ 0.0602 µg/mL)	0.25 (≈ 0.12 µg/mL)	0.125 (≈ 0.0602 µg/mL)	0.25 (≈ 0.12 µg/mL)	0.125 (≈ 0.0602 µg/mL)				
